# Measurements published in ChEMBL document CHEMBL4020827, “Targeting Multiple Effector Pathways in Pancreatic Ductal Adenocarcinoma with a G-Quadruplex-Binding Small Molecule” (J Med Chem, 2018).
# Tests used:
# PANC-1 [1] = test: Effect on SHC2 gene expression in human PANC1 cells at 400 nM after 6 hrs by RNA sequence analysis relative to control; assay type: functional
# Procedure, shortened: (§1)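 RNA-seq: cells seeded overnight in 60 mm plates (PANC-1 0.35 x 10^6, MIA PaCa-2 1.5 x 10^6 cells/well), then exposed to 400 nM compound for 6 or 24 h against untreated controls. Cell lines mycoplasma-free by RNA-capture ELISA and STR-profiled. Differentially expressed genes called at FDR < 0.1.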
# PANC-1 [2] = test: Effect on ARF6 gene expression in human PANC1 cells at 400 nM after 24 hrs by RNA sequence analysis relative to control; assay type: functional
# Procedure, shortened: (§2)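 PANC-1 (0.35 x 10^6) or MIA PaCa-2 (1.5 x 10^6) cells seeded overnight in 60 mm plates, then exposed to 400 nM compound for 6 or 24 h; untreated cells as controls. Cells were mycoplasma-free and STR-certified. Differential expression by RNA-seq, called at FDR < 0.1.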
# MIA PaCa-2 [3] = test: Effect on PAK1 gene expression in human MIAPaCa2 cells at 400 nM after 6 hrs by RNA sequence analysis relative to control; assay type: functional
# PANC-1 [4] = test: Effect on PIK3R2 gene expression in human PANC1 cells at 400 nM after 6 hrs by RNA sequence analysis relative to control; assay type: functional
# MIA PaCa-2 [5] = test: Effect on PRKCZ gene expression in human MIAPaCa2 cells at 400 nM after 6 hrs by RNA sequence analysis relative to control; assay type: functional; procedure, shortened: as §1
# [6] = Binding affinity to 5'-FAM/3'-TAMRA labeled KRAS32 promoter G-quadruplex DNA (unknown origin) assessed as change in melting temperature at 1 uM by FRET assay
# Procedure, shortened: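 FRET melting of FAM/TAMRA dual-labelled promoter G4 oligonucleotides, 400 nM, annealed at 95 °C for 10 min in 60 mM potassium cacodylate (pH 7.4) then cooled to RT. Ligand at 1 μM in solution with 50 mM K+. Fluorescence (ex 450–495, em 515–545 nm) read every 0.5 °C over 30–100 °C with a 30 sec hold per step. ΔTm from curve fitting; triplicate measurements.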
# PANC-1 [7] = test: Effect on PLXNA1 gene expression in human PANC1 cells at 400 nM after 6 hrs by RNA sequence analysis relative to control; assay type: functional
# MIA PaCa-2 [8] = test: Effect on PRDM16 gene expression in human MIAPaCa2 cells at 400 nM after 6 hrs by RNA sequence analysis relative to control; assay type: functional
# MIA PaCa-2 [9] = test: Effect on GLI2 gene expression in human MIAPaCa2 cells at 400 nM after 24 hrs by RNA sequence analysis relative to control; assay type: functional; procedure, shortened: as §2
# PANC-1 [10] = test: Effect on FASN gene expression in human PANC1 cells at 400 nM after 24 hrs by RNA sequence analysis relative to control; assay type: functional; procedure, shortened: as §2
# Mus musculus = test: Nephrotoxicity in CD-1 nude mouse xenografted with human MIAPaCa2 cells at 15 mg/kg, iv administered twice weekly for 4 weeks by hematoxylin and eosin staining based assay; assay type: toxicity, organism-based; conditions: in vivo, 672 h
# MIA PaCa-2 [11] = test: Effect on IGF2 gene expression in human MIAPaCa2 cells at 400 nM after 24 hrs by RNA sequence analysis relative to control; assay type: functional; procedure, shortened: as §2
# PANC-1 [12] = test: Effect on PRDM16 gene expression in human PANC1 cells at 400 nM after 6 hrs by RNA sequence analysis relative to control; assay type: functional
# PANC-1 [13] = test: Effect on TEAD3 gene expression in human PANC1 cells at 400 nM after 24 hrs by RNA sequence analysis relative to control; assay type: functional; procedure, shortened: as §1
# MIA PaCa-2 [14] = test: Effect on SHANK2 gene expression in human MIAPaCa2 cells at 400 nM after 6 hrs by RNA sequence analysis relative to control; assay type: functional; procedure, shortened: as §1
# MIA PaCa-2 [15] = test: Effect on MAPK11 gene expression in human MIAPaCa2 cells at 400 nM after 6 hrs by RNA sequence analysis relative to control; assay type: functional
# [16] = Binding affinity to 5'-FAM/3'-TAMRA labeled BCL2 promoter G-quadruplex DNA (unknown origin) assessed as change in melting temperature at 1 uM by FRET assay
# Procedure, shortened: (§3)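 FRET melting with FAM/TAMRA dual-labelled oligonucleotides at 400 nM, annealed at 95 °C for 10 min in 60 mM potassium cacodylate pH 7.4 and slowly cooled. Ligand final 1 μM; solution contains 50 mM K+. Fluorescence read every 0.5 °C over 30–100 °C with 30 s hold, excitation 450–495 nm and emission 515–545 nm. ΔTm from curve fitting, triplicate measurements.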
# [17] = Binding affinity to 5'-FAM/3'-TAMRA labeled T-loop duplex DNA (unknown origin) assessed as change in melting temperature at 1 uM by FRET assay; procedure, shortened: as §3
# MIA PaCa-2 [18] = test: Effect on ARF6 gene expression in human MIAPaCa2 cells at 400 nM after 24 hrs by RNA sequence analysis relative to control; assay type: functional; procedure, shortened: as §2
# [19] = Solubility of the compound in saline; assay type: physicochemical
# MIA PaCa-2 [20] = test: Effect on PAK1 gene expression in human MIAPaCa2 cells at 400 nM after 24 hrs by RNA sequence analysis relative to control; assay type: functional
# MIA PaCa-2 [21] = test: Effect on AKT1S1 gene expression in human MIAPaCa2 cells at 400 nM after 24 hrs by RNA sequence analysis relative to control; assay type: functional; procedure, shortened: as §2
# MIA PaCa-2 [22] = test: Effect on GLI4 gene expression in human MIAPaCa2 cells at 400 nM after 24 hrs by RNA sequence analysis relative to control; assay type: functional; procedure, shortened: as §2
# [23] = Selectivity ratio of IC50 for human MCF7 cells to IC50 for human MIAPaCa2 cells; assay type: functional
# MIA PaCa-2 [24] = test: Effect on MAPK12 gene expression in human MIAPaCa2 cells at 400 nM after 24 hrs by RNA sequence analysis relative to control; assay type: functional
# MIA PaCa-2 [25] = test: Effect on SHC2 gene expression in human MIAPaCa2 cells at 400 nM after 24 hrs by RNA sequence analysis relative to control; assay type: functional; procedure, shortened: as §1
# PANC-1 [26] = test: Effect on RPTOR gene expression in human PANC1 cells at 400 nM after 6 hrs by RNA sequence analysis relative to control; assay type: functional; procedure, shortened: as §1
# PANC-1 [27] = test: Effect on MAPK12 gene expression in human PANC1 cells at 400 nM after 6 hrs by RNA sequence analysis relative to control; assay type: functional
# PANC-1 [28] = test: Effect on MAPK9 gene expression in human PANC1 cells at 400 nM after 6 hrs by RNA sequence analysis relative to control; assay type: functional
# PANC-1 [29] = test: Effect on PFKFB4 gene expression in human PANC1 cells at 400 nM after 24 hrs by RNA sequence analysis relative to control; assay type: functional
# PANC-1 [30] = test: Effect on CTBP1 gene expression in human PANC1 cells at 400 nM after 6 hrs by RNA sequence analysis relative to control; assay type: functional; procedure, shortened: as §2
# MIA PaCa-2 [31] = test: Effect on ROBO3 gene expression in human MIAPaCa2 cells at 400 nM after 6 hrs by RNA sequence analysis relative to control; assay type: functional; procedure, shortened: as §1
# MIA PaCa-2 [32] = test: Effect on CBFA2T3 gene expression in human MIAPaCa2 cells at 400 nM after 6 hrs by RNA sequence analysis relative to control; assay type: functional; procedure, shortened: as §2
smiles,measurement,setting,value
O=C1c2ccc3c4c(c(NCCN5CCCC5)cc(c24)C(=O)N1CCCN1CCOCC1)C(=O)N(CCCN1CCOCC1)C3=O,log2FC,PANC-1 [1],-0.52
same,log2FC,PANC-1 [2],-0.69
same,log2FC,MIA PaCa-2 [3],-0.59
same,log2FC,PANC-1 [4],-0.45
same,log2FC,MIA PaCa-2 [5],-1.87
same,ΔTm,[6],9.6 °C
same,log2FC,PANC-1 [7],-0.84
same,log2FC,MIA PaCa-2 [8],-2.73
same,log2FC,MIA PaCa-2 [9],-1.24
same,log2FC,PANC-1 [10],-0.7
same,Activity,Mus musculus,Non-Toxic
same,log2FC,MIA PaCa-2 [11],0.72
same,log2FC,PANC-1 [12],-2.4
same,log2FC,PANC-1 [13],0.07
same,log2FC,MIA PaCa-2 [14],-1.87
same,log2FC,MIA PaCa-2 [15],-0.53
same,ΔTm,[16],13.3 °C
same,ΔTm,[17],0.6 °C
same,log2FC,MIA PaCa-2 [18],-0.54
same,solubility,[19],> 10000 µg/mL
same,log2FC,MIA PaCa-2 [20],-1.13
same,log2FC,MIA PaCa-2 [21],-1.09
same,log2FC,MIA PaCa-2 [22],-1.85
same,Ratio IC50,[23],>20
same,log2FC,MIA PaCa-2 [24],-1.23
same,log2FC,MIA PaCa-2 [25],-1.96
same,log2FC,PANC-1 [26],-0.8
same,log2FC,PANC-1 [27],-0.75
same,log2FC,PANC-1 [28],-0.28
same,log2FC,PANC-1 [29],-0.74
same,log2FC,PANC-1 [30],-0.66
same,log2FC,MIA PaCa-2 [31],-0.86
same,log2FC,MIA PaCa-2 [32],-2.74
